Values without a mark were called inactive. Records with an inconclusive call do not appear. The source made the active and inactive calls.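 Rule for the calls, unless noted: active = viability at or below 27.92% in each of two runs, the all-compound median minus 4 SD; inconclusive = no clear call, values can overlap the other calls; inactive = the rest.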

Results on 25 compounds are retold here after PubChem BioAssay.

A short description of assay [1]: S. cerevisiae growth inhibition in permissive medium (OD615), pilot counter-assay for S. cerevisiae lifespan shortening project, permissive growth control (AID 705;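 active = growth inhibition above 25% in both replicates, a cutoff set 3 SD above the mean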). The settings on record: OD615, 24 h, at 10 µM, stronger effect = higher value. An outline of the steps:
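System – S. cerevisiae with engineered DeaD lifespan system · Buffer or medium – SC raffinose/galactose permissive medium · Schedule – cells pre-grown 4 h, then 24 h compound exposure, 30 °C humidified · Technique – culture turbidity as optical density at 615 nm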

Assay [2] can be described thus: S. cerevisiae growth inhibition in restrictive medium, OD615, pilot screen, restrictive growth control, yeast lifespan reduction project (AID 706;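 active = growth inhibition above a set limit, 3 SD over mean compound inhibition, in both replicates, cut at about 43% in these data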;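 note: modified DeaD lifespan yeast strain shifted to restrictive glucose medium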). Particulars: OD615, 48 h, at 10 µM, stronger effect = higher value. An outline of the steps:
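Material: engineered S. cerevisiae DeaD strain / Medium: glucose-based CSMM-D restrictive medium / Compound: single dose of 10 µM compound final, 0.25% DMSO / Timing: 4 h pre-incubation, 48 h exposure at 30 °C / Technique: OD615 absorbance reading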

Assay [3] can be described thus: doxorubicin toxicity protection in MRP-1 cells – H69AR cells, CellTiter-Glo, duplicate, MRP-1 activator project, pilot screen (AID 807;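 active = viability increase at or above a cutoff of the median across tested compounds plus 3 SD, cut at about 8.5% in these data, passing the limit was not always enough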;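 note: compound pretreatment 18-22 h then 72 h combined with doxorubicin; 0% = doxorubicin alone and 100% = vehicle without doxorubicin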). Particulars: H69AR viability with doxorubicin, CellTiter-Glo luminescence; at 10 µM; stronger effect = higher value.
Assay [4] can be described thus: viability of HCT116 without oncogenic beta-catenin – human colon tumor cells, pilot screen (AID 823;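 active = cell viability at or below a set limit in both duplicate runs, the limit being the all-compound median minus 4 SD, cut at about 23% in these data, passing the limit was not always enough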;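 note: 0% = wells killed by 20 µM Hyamine and 100% = untreated DMSO cell wells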). Particulars: HCT116 beta-catenin knockout viability, CellTiter-Glo, 60 h; at 10 µM; stronger effect = lower value.
A short description of assay [5]: viability of PTEN-null HCT116 cells – cell-based, HCT116 clonal line, CellTiter-Glo, pilot screen (AID 824).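 Note: 0% = 20 µM Hyamine control and 100% = vehicle cell control.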 Particulars: HCT116 PTEN-deleted viability, 60 h, at 10 µM, stronger effect = lower value.
Assay [6] is described as follows: RAM pathway blockade in budding yeast – dse1pr::URA3 reporter, 5-FOA selection, pilot screen (AID 869;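 active = inhibition over a set limit, the all-compound mean plus 3 SD, in both replicate runs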;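 note: 0% = DMSO wells with no growth and 100% = 10 µM 1-NA-PP1 with full growth; RAM network block rescues cells from 5-FOA so hits raise OD615 growth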). The settings on record: S. cerevisiae dse1pr::URA3 5-FOA growth, OD615, 2 d; at 10 µM; stronger effect = higher value; strain carries analog-sensitive mutant Cbk1 kinase.
The nature of assay [7]: RAM signaling pathway blockade in yeast – S. cerevisiae, Pdr1DBD-CYC8 efflux-inhibited sensitized strain, primary screen (AID 1298;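 active = RAM network inhibition above 8.4% in each of two replicates, 3 SD over the compound average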;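 note: 0% = DMSO untreated cells without growth and 100% = 10 µM 1-NA-PP1 full growth; higher means more yeast growth rescued from 5-FOA killing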). The settings on record: S. cerevisiae cbk1-as DSE1-URA3 strain, 5-FOA growth OD615, 2 d; at 50 µM; stronger effect = higher value.

A word on the viability: it is a read-out of living cells in per cent, often relative to untreated cells. Usually inhibition stands for the drop in the measured response relative to a control, in per cent. As for `Cc1cc(=O)[nH]c(SCc2cc(=O)n3nc(C)sc3n2)n1`, the results for the growth inhibition in assay [1] and in assay [2] were 4.53% and -7.55%, respectively. Besides, in assay [3], the viability increase was -1%. Also, the viability was 104% in assay [4] and 96.5% in assay [5]. The inhibition in assay [6] is 1.32%. Besides, the RAM network inhibition in assay [7] was 5.96%.
`Cc1[nH]c(=O)[nH]c(=O)c1S(=O)(=O)N1CCCC(C(=O)N2CCC(Cc3ccccc3)CC2)C1` (stereo not given): the growth inhibition was -7.81% in assay [1] and -8.27% in assay [2]. The viability increase in assay [3] is 0.94%. The figures for the viability in assay [4] and in assay [5] were 100% and 101%, respectively. Moreover, the inhibition in assay [6] is 0.385%. The RAM network inhibition in assay [7] is 3.66%.
On to `CCN(C(=O)c1sc(N)c(C#N)c1C)C1CCCCC1`, for which the growth inhibition in assay [1] was -1.28%; in assay [2], -0.585%. Further, the viability increase in assay [3] is 0.43%. Also, the viability is 92.1% in assay [4] and 91.6% in assay [5]. In assay [6], the inhibition is 1.5%. Moreover, the RAM network inhibition in assay [7] is 0.01%.
For the compound `CC(=O)Nc1sc(N)nc1-c1ccccc1`, the values for the growth inhibition in assay [1] and in assay [2] were -7.75% and 16.2%, respectively. Besides, in assay [3], the viability increase is 0.94%. Also, the viability was 88.7% in assay [4] and 99.5% in assay [5]. Further, the inhibition in assay [6] was 0.055%. Further, the RAM network inhibition in assay [7] is 3.89%.
In the case of `CCC(=O)Nc1nnc(-c2ccc(OC)cc2)o1`, the growth inhibition in assay [1] is -8.21%; in assay [2], -11.8%. Further, in assay [3], the viability increase is -1.1%. Besides, the viability in assay [4] was 103%; in assay [5], 98.4%. For the same compound, the inhibition in assay [6] is 1.01%. Besides, the RAM network inhibition in assay [7] was -0.04%.
Consider `C#CC(C)(C)NC(=O)CSc1nc2c(c(=O)n(C)c(=O)n2C)n1CCCC`, for which the results for the growth inhibition in assay [1] and in assay [2] were -15.3% and -13.7%, respectively. Besides, the viability increase in assay [3] is 1.86%. In addition, the results for the viability in assay [4] and in assay [5] were 102% and 89.4%, respectively. In assay [6], the inhibition was 2.11%. In assay [7], the RAM network inhibition was 1.45%.
Turning to `COc1ccccc1-c1nnc(NC(=O)C(C)SC2=NCCS2)s1` (stereo not given), the growth inhibition in assay [1] was 5.92%; in assay [2], 48.7% (active). Also, the viability increase in assay [3] was -4.43%. In addition, the values for the viability in assay [4] and in assay [5] were 83.4% and 91.2%, respectively. For the same compound, in assay [6], the inhibition is -0.115%. Further, in assay [7], the RAM network inhibition is 6.22%.
Regarding `CC(C)(C)n1nc2c(c1NC(=O)c1ccccc1F)CS(=O)C2` (stereo not given), the growth inhibition is 1.35% in assay [1] and 0.655% in assay [2]. Further, the viability increase in assay [3] is 0.62%. Further, the viability in assay [4] and in assay [5] was 101% each time. Moreover, the inhibition in assay [6] is 1.66%. Moreover, the RAM network inhibition in assay [7] was 1.67%.
As to `CCN(c1ccccc1)c1cc(C)nc2ncnn12`, the results for the growth inhibition in assay [1] and in assay [2] were -18% and -1.56%, respectively. The viability increase in assay [3] is -3.24%. Besides, the viability in assay [4] is 96.7%; in assay [5], 94.9%. Moreover, in assay [6], the inhibition was 1.6%. For the same compound, the RAM network inhibition in assay [7] was 4.57%.
Consider `Cn1c(=O)[nH]c(=O)c2c1nc(N1CCCCCC1)n2CCSc1nc2ccccc2o1`, for which the growth inhibition was -8.05% in assay [1] and -7.14% in assay [2]. Further, the viability increase in assay [3] was -3.78%. In addition, the viability in assay [4] is 95.4%; in assay [5] it was 91.3%. In addition, in assay [6], the inhibition was 1.73%. In addition, the RAM network inhibition in assay [7] was 3.18%.
For `COc1ccc(O)c(-c2[nH]ncc2C(=O)c2ccccc2)c1`, the growth inhibition in assay [1] was -14.7%; in assay [2], -2.28%. In addition, the viability increase in assay [3] was -2.45%. Besides, the viability in assay [4] is 101%; in assay [5], 94.8%. Further, the inhibition in assay [6] is 1.27%. Further, the RAM network inhibition in assay [7] was 4.35%.
In the case of `CCCC(=O)Nc1nc2ccc(OCC)cc2s1`, the growth inhibition was -2.23% in assay [1] and -0.195% in assay [2]. The viability increase in assay [3] was 0.26%. Besides, the viability in assay [4] was 86.8%; in assay [5] it was 85.7%. Moreover, the inhibition in assay [6] was 0.615%. In addition, the RAM network inhibition in assay [7] is 2.15%.
In the case of `Cc1cc2ccccc2n1CCNC(=O)c1cccs1`, the growth inhibition in assay [1] is 0.02%; in assay [2], 7.93%. In addition, the viability increase in assay [3] is -2.29%. The viability is 92.6% in assay [4] and 91.4% in assay [5]. The inhibition in assay [6] was 1.69%. Also, the RAM network inhibition in assay [7] was 3.36%.
Consider `Cc1nccc2[nH]c(=O)c(C(=O)NC3CCN(Cc4ccccc4)CC3)cc12`, for which the growth inhibition in assay [1] was -0.105%; in assay [2], -8.34%. Further, the viability increase in assay [3] was -3.81%. Further, the figures for the viability in assay [4] and in assay [5] were 104% and 93.9%, respectively. In assay [6], the inhibition is 1.82%. The RAM network inhibition in assay [7] is 7.9%.
For the compound `O=C(Nc1ccc(Br)cc1F)c1ccc2c(c1)N(Cc1ccccc1)C(=O)CS2=O` (stereo not given), the growth inhibition was -7.48% in assay [1] and 1.12% in assay [2]. Also, the viability increase in assay [3] is -0.49%. The viability in assay [4] was 81.1%; in assay [5] it was 67.8%. The inhibition in assay [6] is 2.64%. Besides, the RAM network inhibition in assay [7] was 2.84%.
Turning to `O=C(NC(=O)c1ccccc1)OCC(F)(F)F`, the growth inhibition was -6.06% in assay [1] and -1.48% in assay [2]. For the same compound, the viability increase in assay [3] was 0.71%. For the same compound, the viability in assay [4] is 98.9%; in assay [5], 103%. The inhibition in assay [6] was 0.34%. The RAM network inhibition in assay [7] is 3.03%.
Turning to `CCN1CCN(C(C(=O)NC2CCCC2)c2ccc(Cl)cc2)CC1` (stereo not given), the growth inhibition in assay [1] was -14.8%; in assay [2], 0.47%. For the same compound, the viability increase in assay [3] was -4.44%. The viability in assay [4] is 93.9%; in assay [5], 93.1%. Besides, in assay [6], the inhibition is 1.02%. In addition, the RAM network inhibition in assay [7] is 3.71%.
Regarding `O=C(CCn1c(=O)oc2ccccc21)N1CCN(c2ccc(F)cc2)CC1`, the figures for the growth inhibition in assay [1] and in assay [2] were 2.05% and -4.67%, respectively. Further, the viability increase in assay [3] was -0.8%. Besides, the figures for the viability in assay [4] and in assay [5] were 107% and 102%, respectively. In addition, the inhibition in assay [6] was 1.09%. In assay [7], the RAM network inhibition was 3.71%.
`CC(C)NS(=O)(=O)c1ccc(CCC(=O)NCc2cccnc2)cc1`: the results for the growth inhibition in assay [1] and in assay [2] were 2.32% and -6.38%, respectively. The viability increase in assay [3] was -0.9%. In addition, the viability is 88% in assay [4] and 92.5% in assay [5]. The inhibition in assay [6] was 1.33%. Besides, in assay [7], the RAM network inhibition was 1.08%.
`CCOC(=O)CNC(=O)CSc1nnc(Cn2c(=O)sc3ccccc32)n1C`: the growth inhibition in assay [1] is -6.96%; in assay [2] it was 6.85%. In addition, the viability increase in assay [3] was -1.45%. The viability is 108% in assay [4] and 98% in assay [5]. In assay [6], the inhibition was 0.83%. For the same compound, in assay [7], the RAM network inhibition is 3.34%.
`N#Cc1ccc(Oc2cccc(C(=O)O)c2)cc1C#N`: the growth inhibition was -13.1% in assay [1] and -3.21% in assay [2]. In addition, the viability increase in assay [3] was -0.11%. The viability in assay [4] was 94.8%; in assay [5], 92.7%. Also, in assay [6], the inhibition is 1.34%. The RAM network inhibition in assay [7] was 2.14%.
Consider `Cc1cccc(CC(=O)Nc2cc(=O)n(C)c(=O)n2C)c1`, for which the growth inhibition in assay [1] is -3.74%; in assay [2], -4.44%. Moreover, the viability increase in assay [3] is -1.1%. The viability in assay [4] is 100%; in assay [5], 97.4%. Also, the inhibition in assay [6] is 1.84%. Besides, in assay [7], the RAM network inhibition was 0.48%.
Take `O=C(CCS(=O)CCC(=O)NCc1ccccc1)NCc1ccccc1`: the growth inhibition was -2.28% in assay [1] and 6.21% in assay [2]. Further, the viability increase in assay [3] is -0.32%. Further, the results for the viability in assay [4] and in assay [5] were 97.9% and 102%, respectively. Also, the inhibition in assay [6] was 0.92%. Besides, the RAM network inhibition in assay [7] was 4.15%.
As to `O=C(Cn1cnc2c(nnn2-c2ccccc2)c1=O)NCC1CCCO1` (stereo not given), the values for the growth inhibition in assay [1] and in assay [2] were -6.44% and 8.14%, respectively. For the same compound, the viability increase in assay [3] is -2.94%. The values for the viability in assay [4] and in assay [5] were 100% and 94.3%, respectively. Moreover, the inhibition in assay [6] is 1.41%. Moreover, the RAM network inhibition in assay [7] was 1.65%.
With `NC(=O)C1CCN(C(=O)c2ccc(CS(=O)(=O)c3c(Cl)cccc3Cl)o2)CC1`, the growth inhibition is -1.46% in assay [1] and -0.415% in assay [2]. For the same compound, the viability increase in assay [3] was -0.98%. In addition, the viability in assay [4] is 109%; in assay [5], 98.3%. Also, the inhibition in assay [6] is 1.49%. The RAM network inhibition in assay [7] was 1.38%.
